Experimental data published in ChEMBL document CHEMBL3108732, “Synthesis and evaluation of analogues of N-phthaloyl-l-tryptophan (RG108) as inhibitors of DNA methyltransferase 1” (J Med Chem, 2014).
Active and inactive are the calls of the source. The rule behind the calls is not given here.

Experiments:
[1] = molecular target: T1, DNA (cytosine-5)-methyltransferase 1 (Homo sapiens, UniProt P26358); experiment: Inhibition of human recombinant DNMT1 expressed in […] assessed as inhibition of tritiated methyl incorporation from [3H]-labeled AdoMet into hemimethylated DNA duplex at 500 uM after 2 hrs by liquid scintillation counting analysis relative to control; assay type: cell-based
Outline: (§1)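 Human recombinant DNMT1 transferred tritiated methyl from [3H]-AdoMet onto a short hemimethylated DNA duplex carrying 8 CpGs, and direct incorporation of the radiolabel was measured. Compounds were first screened at a single concentration.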

[2] = system: DU-145; experiment: Cytotoxicity against human DU145 cells after 72 hrs by MTS assay; assay type: functional; conditions: DU-145, 72 h, read-out: TC50 (the source's name)
[3] = molecular target: T1, DNA (cytosine-5)-methyltransferase 1; experiment: Inhibition of human recombinant DNMT1 expressed in […] assessed as inhibition of tritiated methyl incorporation from [3H]-labeled AdoMet into hemimethylated DNA duplex after 2 hrs by liquid scintillation counting analysis; assay type: cell-based; outline: as §1
[4] = Inhibition of Spiroplasma M.SssI using unmethylated DNA as substrate after 2 hrs by agarose gel electrophoresis
[5] = molecular target: DNA (cytosine-5)-methyltransferase 3A (Mus musculus) (UniProt O88508); experiment: Binding affinity to mouse Dnmt3A catalytic domain assessed as inhibition of AdoHcy binding at 0.85 mM by WaterLOGSY spectroscopic analysis
[6] = Inhibition of G9a (unknown origin) by [3H]-SAM incorporation assay
Outline: (§2)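 In vitro methyltransferase activity was quantified with a biotin–avidin microplate kinetic assay based on [3H]-SAM incorporation. G9a was tested up to 1 mM.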

[7] = Inhibition of Escherichia coli DAM by [3H]-SAM incorporation assay; outline: as §2

T1 sequence (P26358 whole entry): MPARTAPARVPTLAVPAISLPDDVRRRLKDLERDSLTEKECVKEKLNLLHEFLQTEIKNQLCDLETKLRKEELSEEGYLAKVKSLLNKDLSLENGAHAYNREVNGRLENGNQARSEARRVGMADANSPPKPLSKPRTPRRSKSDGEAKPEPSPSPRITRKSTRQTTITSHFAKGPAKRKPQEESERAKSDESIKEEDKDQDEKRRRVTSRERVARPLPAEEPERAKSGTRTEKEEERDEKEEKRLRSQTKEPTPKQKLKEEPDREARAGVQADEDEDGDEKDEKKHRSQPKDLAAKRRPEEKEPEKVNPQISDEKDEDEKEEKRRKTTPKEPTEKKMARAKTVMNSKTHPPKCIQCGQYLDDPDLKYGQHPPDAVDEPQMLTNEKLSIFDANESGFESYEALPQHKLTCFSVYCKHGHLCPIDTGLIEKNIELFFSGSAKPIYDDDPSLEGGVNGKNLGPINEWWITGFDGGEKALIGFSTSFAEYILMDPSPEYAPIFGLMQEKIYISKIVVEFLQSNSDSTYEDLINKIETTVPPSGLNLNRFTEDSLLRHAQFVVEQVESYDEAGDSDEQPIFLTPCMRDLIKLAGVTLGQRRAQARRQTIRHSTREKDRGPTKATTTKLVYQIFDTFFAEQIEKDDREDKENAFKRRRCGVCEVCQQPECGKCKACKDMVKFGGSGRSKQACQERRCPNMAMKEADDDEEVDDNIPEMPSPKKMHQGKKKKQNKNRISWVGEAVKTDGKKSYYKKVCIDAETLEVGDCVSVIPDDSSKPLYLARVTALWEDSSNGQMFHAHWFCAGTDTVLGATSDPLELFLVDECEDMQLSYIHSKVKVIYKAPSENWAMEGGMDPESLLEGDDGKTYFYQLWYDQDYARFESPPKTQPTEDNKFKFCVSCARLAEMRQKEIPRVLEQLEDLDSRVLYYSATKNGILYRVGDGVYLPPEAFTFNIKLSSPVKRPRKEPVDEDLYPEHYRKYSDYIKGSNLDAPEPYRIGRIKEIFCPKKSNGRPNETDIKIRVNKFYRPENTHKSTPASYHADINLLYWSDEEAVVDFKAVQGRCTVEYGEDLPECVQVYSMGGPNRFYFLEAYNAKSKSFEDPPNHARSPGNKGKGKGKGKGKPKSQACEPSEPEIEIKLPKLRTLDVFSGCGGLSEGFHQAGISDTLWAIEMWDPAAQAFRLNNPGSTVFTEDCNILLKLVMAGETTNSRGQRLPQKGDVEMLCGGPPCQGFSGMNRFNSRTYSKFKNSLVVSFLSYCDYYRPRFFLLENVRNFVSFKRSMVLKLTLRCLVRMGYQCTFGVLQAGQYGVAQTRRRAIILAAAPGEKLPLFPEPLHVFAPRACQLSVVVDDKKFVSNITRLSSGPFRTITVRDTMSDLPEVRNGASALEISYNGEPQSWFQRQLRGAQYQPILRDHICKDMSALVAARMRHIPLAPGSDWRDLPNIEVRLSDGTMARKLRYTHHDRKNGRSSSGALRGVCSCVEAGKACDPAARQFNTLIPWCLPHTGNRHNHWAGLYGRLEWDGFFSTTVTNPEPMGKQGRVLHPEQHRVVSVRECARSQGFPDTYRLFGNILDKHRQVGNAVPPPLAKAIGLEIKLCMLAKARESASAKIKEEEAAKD

O=C(O)C1C(Cc2c[nH]c3ccccc23)CCN1C(=O)c1ccc2ccccc2c1 (stereo not given)
inhibition [1]: 50%

O=C(O)[C@H]1[C@@H](Cc2c[nH]c3ccccc23)CCN1C(=O)c1ccc2ccccc2c1
CC50 [2]: 130 µM | IC50 [3]: 50 µM

O=C(O)[C@@H]1[C@H](Cc2c[nH]c3ccccc23)CCN1C(=O)CN1C(=O)c2ccccc2C1=O
inhibition [1]: inactive

O=C(O)[C@@H]1[C@H](Cc2c[nH]c3ccccc23)CCN1Sc1ccc([N+](=O)[O-])cc1[N+](=O)[O-]
CC50 [2]: 250 µM | IC50 [3]: 80 µM

O=C(O)CN1C(=O)c2ccccc2C1=O
inhibition [1]: inactive

N[C@@H](Cc1c[nH]c2ccccc12)C(=O)O
inhibition [1]: inactive

O=C(O)[C@@H](Cc1c[nH]c2ccccc12)CN1C(=O)c2ccccc2C1=O
inhibition [1]: inactive

NC(=O)[C@H](Cc1c[nH]c2ccccc12)N1C(=O)c2ccccc2C1=O
inhibition [1]: inactive

O=C(CN1C(=O)c2ccccc2C1=O)N[C@@H](Cc1c[nH]c2ccccc12)C(=O)O
inhibition [1]: inactive

O=C(O)[C@H](Cc1c[nH]c2ccccc12)NSc1ccc([N+](=O)[O-])cc1[N+](=O)[O-]
CC50 [2]: 103 µM | IC50 [3]: 40 µM

O=C(O)C[C@H](Cc1c[nH]c2ccccc12)N1C(=O)c2ccccc2C1=O
inhibition [1]: inactive

O=C(O)[C@H](Cc1c[nH]cn1)N1C(=O)c2ccccc2C1=O
inhibition [1]: inactive

O=C(O)[C@H](Cc1c[nH]c2ccccc12)NSc1ncccc1[N+](=O)[O-]
CC50 [2]: 211 µM | IC50 [3]: 20 µM

O=C(O)[C@H](Cc1ccccc1)N1C(=O)c2ccccc2C1=O
inhibition [1]: inactive

O=C(O)[C@H]1[C@@H](Cc2c[nH]c3ccccc23)CCN1C(=O)c1ccccc1
CC50 [2]: 232 µM | IC50 [3]: 73 µM

O=C(O)[C@H](Cc1c[nH]c2ccccc12)n1c(=O)[nH]c2ccccc2c1=O
inhibition [1]: inactive

O=C(O)[C@@H]1[C@H](Cc2c[nH]c3ccccc23)CCN1C(=O)c1ccc2ccccc2c1
CC50 [2]: 280 µM | IC50 [3]: 128 µM

O=C(O)[C@H](Cc1c[nH]c2ccccc12)N1C(=O)c2ccccc2C1=O
IC50 [4]: 0.115 µM | CC50 [2]: 660 µM | IC50 [3]: 390 µM | inhibition [5]: 50%

O=C(O)[C@@H]1[C@H](Cc2c[nH]c3ccccc23)CCN1C(=O)c1ccccc1
CC50 [2]: 230 µM | IC50 [3]: 98 µM

O=C(O)[C@H](Cc1csc2ccccc12)N1C(=O)c2ccccc2C1=O
IC50 [3]: 230 µM

O=C(O)[C@H](Cc1c[nH]c2ccccc12)CN1C(=O)c2ccccc2C1=O
inhibition [1]: inactive

O=C(O)[C@H](Cc1cc(=O)[nH]c2ccccc12)N1C(=O)c2ccccc2C1=O
inhibition [1]: inactive

O=C(O)C1C(Cc2c[nH]c3ccccc23)CCN1C(=O)c1ccccc1 (stereo not given)
IC50 [6]: > 1000 µM | inhibition [1]: 50% | IC50 [7]: > 750 µM
